Assay outcomes (PubChem)
Compounds with a hit are over-represented: about 10% of the library has one in this group of screens.
PMI act hi M6P: PMI (human) activation, high substrate | AID 1216 | P34949 | coupled PMI enzyme assay, resazurin fluorescence, 20 min; stronger effect = higher value; 1 = untreated enzyme, 0 = substrate-free blank | hit rate 0.34% among 190,000 | activation factor at 20 µM;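 active = activation factor of 2 or more at 20 µM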
Target sequence (P34949 whole entry, looked up): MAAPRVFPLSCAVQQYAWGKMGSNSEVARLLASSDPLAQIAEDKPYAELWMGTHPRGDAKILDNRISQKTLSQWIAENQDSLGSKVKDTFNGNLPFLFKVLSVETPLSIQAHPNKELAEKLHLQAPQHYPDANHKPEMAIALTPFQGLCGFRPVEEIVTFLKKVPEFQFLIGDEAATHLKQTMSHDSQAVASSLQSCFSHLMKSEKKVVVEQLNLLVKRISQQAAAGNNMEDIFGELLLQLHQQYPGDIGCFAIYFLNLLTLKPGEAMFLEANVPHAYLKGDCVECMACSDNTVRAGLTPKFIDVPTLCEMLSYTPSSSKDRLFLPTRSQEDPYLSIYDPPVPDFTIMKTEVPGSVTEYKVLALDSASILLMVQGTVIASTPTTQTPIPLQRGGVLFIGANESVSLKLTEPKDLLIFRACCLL
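Test system: human phosphomannose isomerase with PGI, G6PDH, diaphorase coupling enzymes / Doses: 20 µM compound, 1% DMSO / Times: enzyme reaction with compound 20 min at room temperature / Measured by: Diaphorase-driven resazurin-to-resorufin fluorescence, excitation 544, emission 590 nm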
Diaphorase act: activates diaphorase or chemically reduces, flagging diaphorase assay artifacts; Diaphorase/resazurin coupled assay, resorufin fluorescence, 16 min; stronger effect = higher value; 1 = vehicle wells, 0 = NADH-free wells; activation factor at 20 µM; hit rate 0.005% among 190,000; AID 1229;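 active = diaphorase activity raised at least twofold by the compound at 20 µM; inactive = activation factor below 2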
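Assay system: Purified diaphorase enzyme from Clostridium kluyveri | Amount: Enzyme 0.07 U/mL final | Dosing: Compound 20 µM once, DMSO 1% | Timing: 16 min reaction at room temperature | Detection: Fluorescence, excitation 544 nm and emission 590 nm | Evaluation: Higher resorufin formation from activation or reduction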
WT yeast gro inh: growth inhibition of WT yeast, mitochondrial fusion screen; mitochondrial fusion phenotypic screen, WT strain; inhibition, % at 10 µM; hit rate 2.1% among 190,000; in the data active = inhibition above about 58%; tested in S. cerevisiae
L major viab: reduces viability of Leishmania major promastigotes. resazurin fluorescence viability. inhibition, % at 10 µM. hit rate 9% among 200,000; in the data active = inhibition above about 50%;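 also: promastigotes grown with compound for 44 hours at 28 °C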
PMI activator: phosphomannose isomerase (human) activation; P34949; activation factor at 20 µM; AID 1214; purified human PMI, coupled resazurin fluorescence, 20 min; stronger effect = higher value; 1 = vehicle control, 0 substrate-free wells; hit rate 0.005% among 190,000;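 active = activation factor of 2 or more at 20 µM, relative to plate controls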
Numbers without * were called inactive.

How did O/N=C/c1ccc(OCc2ccccc2)c(Br)c1 do in these assays?
PMI act hi M6P: 0.9; Diaphorase act: 0.8; WT yeast gro inh: 54.4; L major viab: 57.1*; PMI activator: 0.8

What do the screens show for `Nn1cnnc1N/N=C/c1ccc(Cl)c([N+](=O)[O-])c1`?
PMI act hi M6P: 0.4; Diaphorase act: 1.2; WT yeast gro inh: -3.1; L major viab: 53.9*; PMI activator: 0.9

How did O=C(NNc1cccc(Cl)c1)c1cccnc1Cl do in these assays?
PMI act hi M6P: 2*; Diaphorase act: 1; WT yeast gro inh: 63.3; L major viab: 88.2*; PMI activator: 1.7

How did Cc1ccc(-c2csc(NC(=O)CCCc3cccs3)n2)cc1 do in these assays?
PMI act hi M6P: 0.9; Diaphorase act: 0.9; WT yeast gro inh: 11.7; L major viab: 9.0; PMI activator: 0.9

Results for CCOc1ccc(C(Nc2cccnc2)c2cc(Cl)c3cccnc3c2O)cc1 (centres undefined) ?
PMI act hi M6P: 0.3; Diaphorase act: 0.7; WT yeast gro inh: -9.1; L major viab: 89.5*; PMI activator: 0.8

What do the screens show for `Cc1ccc(OCCOCCN2CCCCC2)c([N+](=O)[O-])c1`?
PMI act hi M6P: 1.1; Diaphorase act: 1.1; WT yeast gro inh: 1.9; L major viab: 70.3*; PMI activator: 1.2

Results for O=c1cc(C(F)(F)F)[nH]c2c(C(F)(F)F)cccc12 ?
PMI act hi M6P: 1.1; Diaphorase act: 0.9; WT yeast gro inh: 78.3*; L major viab: -6.1; PMI activator: 1.1

Results for COc1cccc(-n2c(Cn3nc(C(F)(F)F)cc3C)n[nH]c2=S)c1 ?
PMI act hi M6P: 1.1; Diaphorase act: 1; WT yeast gro inh: 0.1; L major viab: -2.2; PMI activator: 1.1

What do the screens show for `Cc1cc(N2CCN(C)CC2)nc2ccc(NC(=S)NCc3cccs3)cc12`?
PMI act hi M6P: 0.8; Diaphorase act: 1.1; WT yeast gro inh: 20.9; L major viab: 99.2*; PMI activator: 0.9

What do the screens show for `CC(OCC(O)CNCC1COc2ccccc2O1)c1ccc(Cl)cc1` (centres undefined)?
PMI act hi M6P: 1; Diaphorase act: 0.9; WT yeast gro inh: 43.5; L major viab: 90.7*; PMI activator: 1

What do the screens show for `Cc1nc2sccc2c(=O)n1N`?
PMI act hi M6P: 1.1; Diaphorase act: 1; WT yeast gro inh: -8.9; L major viab: -1.7; PMI activator: 1.1

How did COC(=O)c1ccc[n+](CC(=O)c2ccc(Br)cc2)c1 do in these assays?
PMI act hi M6P: 1.5; Diaphorase act: 0.8; WT yeast gro inh: 7.2; L major viab: 56.4*; PMI activator: 1.3

Results for Cc1ccc(N(C(=O)c2cnccn2)C(C(=O)NC2CCCCC2)c2ccc(O)cc2)cc1 (centres undefined) ?
WT yeast gro inh: 10.3; L major viab: -5.8

How did O=C(Cc1nc2ccccc2[nH]c1=O)c1ccccc1 do in these assays?
PMI act hi M6P: 1; Diaphorase act: 1; WT yeast gro inh: -1.1; L major viab: 4.1; PMI activator: 1.1

What do the screens show for `Cc1cccc(Oc2ncnc3oc(-c4ccccc4)cc23)c1C`?
PMI act hi M6P: 0.9; Diaphorase act: 0.9; WT yeast gro inh: 3.7; L major viab: -6.3; PMI activator: 0.8

How did Cc1ccc(S(=O)(=O)Nc2ccc(C(=O)Nc3ccncc3)cc2)cc1 do in these assays?
PMI act hi M6P: 1; Diaphorase act: 0.8; WT yeast gro inh: 8.2; L major viab: 44.7; PMI activator: 1

Results for COc1cccc(OCCCCN2CC(C)OC(C)C2)c1 (centres undefined) ?
PMI act hi M6P: 1; Diaphorase act: 0.9; WT yeast gro inh: -7.1; L major viab: 93.5*; PMI activator: 1

How did O=C(N/N=C/c1sc2ccccc2c1O)c1ccccc1 do in these assays?
PMI act hi M6P: 0.8; Diaphorase act: 0.6; WT yeast gro inh: -3.1; L major viab: 97.9*; PMI activator: 0.7

Results for Cc1nc(NC(=O)CSc2nc3cccnc3n2C2CCCCC2)sc1C ?
PMI act hi M6P: 0.9; Diaphorase act: 0.7; WT yeast gro inh: -4.2; L major viab: -3.5; PMI activator: 0.9
